Reference: ChEMBL document CHEMBL4177662, “Phosphamide-containing diphenylpyrimidine analogues (PA-DPPYs) as potent focal adhesion kinase (FAK) inhibitors with enhanced activity against pancreatic cancer cell lines” (Bioorg Med Chem, 2017)

Key:
[1] = target: Tyrosine-protein kinase BTK (Homo sapiens) (UniProt Q06187); experiment: Inhibition of recombinant full length His-tagged human BTK cytoplasmic domain expressed in baculovirus expression system at 100 nM relative to control
Procedure, shortened: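 Percent inhibition of kinase activity at a single 100 nM test concentration, from an outsourced biochemical profiling screen.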

[2] = target: Protein-tyrosine kinase 2-beta (Homo sapiens) (UniProt Q14289); experiment: Inhibition of recombinant full length GST-tagged human PYK2 cytoplasmic domain expressed in baculovirus expression system at 100 nM relative to control
Procedure, shortened: (§1)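 SelectScreen biochemical kinase profiling service; percent inhibition of each kinase at a single compound concentration of 100 nM.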

ASPC1 [3] = experiment: Antiproliferative activity against human Aspc-1 cells assessed as cell viability at 8 uM after 72 hrs by MTT assay (reference value: 97%); assay type: functional; details: ASPC1, 72 h, read-out: Activity
ASPC1 [4] = experiment: Induction of apoptosis in human Aspc-1 cells assessed as late apoptotic cells at 2.5 uM after 72 hrs by Annexin V-FITC/propidium iodide staining-based flow cytometry (reference value: 0%); assay type: functional
Procedure, shortened: (§2)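 AsPC-1 cells (3 to 5×10^5 per well) were treated with DMSO solvent control or compound for 72 h in medium with 5% FBS. Cells were then stained with Annexin V-FITC and propidium iodide and analysed by flow cytometry. One representative experiment shown.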

ASPC1 [5] = experiment: Cell cycle arrest in human Aspc-1 cells assessed as accumulation at G0/G1 phase at 5 uM after 72 hrs by propidium iodide staining-based flow cytometry (reference value: 39.41%); assay type: functional
ASPC1 [6] = experiment: Cell cycle arrest in human Aspc-1 cells assessed as accumulation at G2/M phase at 5 uM after 72 hrs by propidium iodide staining-based flow cytometry (reference value: 0.89%); assay type: functional
ASPC1 [7] = experiment: Cell cycle arrest in human Aspc-1 cells assessed as accumulation at G0/G1 phase at 2.5 uM after 72 hrs by propidium iodide staining-based flow cytometry (reference value: 39.41%); assay type: functional
PANC-1 (human) [8] = experiment: Antiproliferative activity against human PANC-1 cells assessed as cell viability at 4 uM after 48 hrs by MTT assay (reference value: 98.8%); details: PANC-1, 48 h
PANC-1 (human) [9] = experiment: Antiproliferative activity against human PANC-1 cells assessed as cell viability at 8 uM after 48 hrs by MTT assay (reference value: 98.8%); details: PANC-1, 48 h
[10] = target: T1, Tyrosine-protein kinase JAK3 (Homo sapiens) (UniProt P52333); experiment: Inhibition of recombinant GST-tagged human JAK3 catalytic domain (781 to 1124 residues) expressed in baculovirus expression system at 100 nM relative to control; procedure, shortened: as §1
T1 sequence (whole entry): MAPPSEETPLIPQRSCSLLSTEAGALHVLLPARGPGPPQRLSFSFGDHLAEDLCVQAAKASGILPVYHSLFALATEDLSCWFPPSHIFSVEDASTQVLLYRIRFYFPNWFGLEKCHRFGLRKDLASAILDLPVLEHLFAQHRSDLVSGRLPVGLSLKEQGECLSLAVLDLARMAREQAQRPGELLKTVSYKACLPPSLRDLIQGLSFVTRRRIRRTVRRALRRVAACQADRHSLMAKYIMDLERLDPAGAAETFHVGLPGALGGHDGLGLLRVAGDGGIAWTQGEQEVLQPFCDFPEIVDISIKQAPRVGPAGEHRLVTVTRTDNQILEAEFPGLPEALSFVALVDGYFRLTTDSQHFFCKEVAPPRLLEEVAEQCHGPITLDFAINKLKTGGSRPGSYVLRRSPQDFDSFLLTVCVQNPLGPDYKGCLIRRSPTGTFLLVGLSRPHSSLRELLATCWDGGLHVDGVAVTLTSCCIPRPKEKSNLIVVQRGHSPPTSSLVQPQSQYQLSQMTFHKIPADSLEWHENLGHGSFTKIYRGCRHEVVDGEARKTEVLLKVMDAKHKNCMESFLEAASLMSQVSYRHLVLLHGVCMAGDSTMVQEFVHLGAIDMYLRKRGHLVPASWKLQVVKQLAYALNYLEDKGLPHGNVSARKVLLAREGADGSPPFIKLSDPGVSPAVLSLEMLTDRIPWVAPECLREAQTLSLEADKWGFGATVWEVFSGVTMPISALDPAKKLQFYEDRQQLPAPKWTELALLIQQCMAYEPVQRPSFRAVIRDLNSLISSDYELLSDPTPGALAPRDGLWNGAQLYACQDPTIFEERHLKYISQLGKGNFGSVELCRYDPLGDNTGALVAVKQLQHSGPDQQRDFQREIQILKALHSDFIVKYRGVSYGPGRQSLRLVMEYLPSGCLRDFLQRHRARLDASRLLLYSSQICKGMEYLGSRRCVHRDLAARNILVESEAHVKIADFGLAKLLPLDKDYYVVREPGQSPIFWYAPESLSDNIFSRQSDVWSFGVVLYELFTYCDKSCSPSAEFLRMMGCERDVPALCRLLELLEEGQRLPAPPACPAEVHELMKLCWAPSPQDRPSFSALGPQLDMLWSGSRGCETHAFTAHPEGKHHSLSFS

Focal adhesion kinase 1 = Focal adhesion kinase 1 (Homo sapiens, UniProt Q05397); experiment: Inhibition of recombinant full length GST-tagged human FAK expressed in baculovirus expression system at 100 nM relative to control; procedure, shortened: as §1
ASPC1 [11] = experiment: Antiproliferative activity against human Aspc-1 cells after 72 hrs by MTT assay; assay type: functional, cell-based; details: ASPC1, 72 h
Procedure, shortened: (§3)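 Cells grown in DMEM with 10% FBS and 1% penicillin-streptomycin at 37 °C, 5% CO2. Seeded at 4,000 to 5,000 cells/well, cultured one day, then exposed to compounds for 72 h at 1.25 to 40 μmol/L, five replicates per concentration. MTT absorbance read at 570 nm. IC50 from five-point dose-response curves; mean of at least three separate experiments.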

BXPC-3 [12] = experiment: Antiproliferative activity against human BxPC3 cells assessed as cell viability at 0.5 uM after 48 hrs by MTT assay (reference value: 98.8%); assay type: functional; details: BXPC-3, 48 h, read-out: Activity
ASPC1 [13] = experiment: Antiproliferative activity against human Aspc-1 cells assessed as cell viability at 0.5 uM after 72 hrs by MTT assay (reference value: 97%); assay type: functional; details: ASPC1, 72 h, read-out: Activity
BXPC-3 [14] = experiment: Antiproliferative activity against human BxPC3 cells assessed as cell viability at 4 uM after 24 hrs by MTT assay (reference value: 100%); assay type: functional; details: BXPC-3, 24 h, read-out: Activity
ASPC1 [15] = experiment: Antiproliferative activity against human Aspc-1 cells assessed as cell viability at 8 uM after 48 hrs by MTT assay (reference value: 98.1%); assay type: functional; details: ASPC1, 48 h, read-out: Activity
BXPC-3 [16] = experiment: Antiproliferative activity against human BxPC3 cells after 72 hrs by MTT assay; assay type: functional, cell-based; details: BXPC-3, 72 h; procedure, shortened: as §3
ASPC1 [17] = experiment: Antiproliferative activity against human Aspc-1 cells assessed as cell viability at 4 uM after 72 hrs by MTT assay (reference value: 97%); assay type: functional; details: ASPC1, 72 h, read-out: Activity
ASPC1 [18] = experiment: Induction of apoptosis in human Aspc-1 cells assessed as early apoptotic cells at 10 uM after 72 hrs by Annexin V-FITC/propidium iodide staining-based flow cytometry (reference value: 0%); assay type: functional; procedure, shortened: as §2
[19] = Antiproliferative activity against human HPDE6c7 cells after 72 hrs by MTT assay; assay type: cell-based; details: HPDE6c7, 72 h; procedure, shortened: as §3

Focal adhesion kinase 1, sequence (Q05397 2-1052 limits assumed): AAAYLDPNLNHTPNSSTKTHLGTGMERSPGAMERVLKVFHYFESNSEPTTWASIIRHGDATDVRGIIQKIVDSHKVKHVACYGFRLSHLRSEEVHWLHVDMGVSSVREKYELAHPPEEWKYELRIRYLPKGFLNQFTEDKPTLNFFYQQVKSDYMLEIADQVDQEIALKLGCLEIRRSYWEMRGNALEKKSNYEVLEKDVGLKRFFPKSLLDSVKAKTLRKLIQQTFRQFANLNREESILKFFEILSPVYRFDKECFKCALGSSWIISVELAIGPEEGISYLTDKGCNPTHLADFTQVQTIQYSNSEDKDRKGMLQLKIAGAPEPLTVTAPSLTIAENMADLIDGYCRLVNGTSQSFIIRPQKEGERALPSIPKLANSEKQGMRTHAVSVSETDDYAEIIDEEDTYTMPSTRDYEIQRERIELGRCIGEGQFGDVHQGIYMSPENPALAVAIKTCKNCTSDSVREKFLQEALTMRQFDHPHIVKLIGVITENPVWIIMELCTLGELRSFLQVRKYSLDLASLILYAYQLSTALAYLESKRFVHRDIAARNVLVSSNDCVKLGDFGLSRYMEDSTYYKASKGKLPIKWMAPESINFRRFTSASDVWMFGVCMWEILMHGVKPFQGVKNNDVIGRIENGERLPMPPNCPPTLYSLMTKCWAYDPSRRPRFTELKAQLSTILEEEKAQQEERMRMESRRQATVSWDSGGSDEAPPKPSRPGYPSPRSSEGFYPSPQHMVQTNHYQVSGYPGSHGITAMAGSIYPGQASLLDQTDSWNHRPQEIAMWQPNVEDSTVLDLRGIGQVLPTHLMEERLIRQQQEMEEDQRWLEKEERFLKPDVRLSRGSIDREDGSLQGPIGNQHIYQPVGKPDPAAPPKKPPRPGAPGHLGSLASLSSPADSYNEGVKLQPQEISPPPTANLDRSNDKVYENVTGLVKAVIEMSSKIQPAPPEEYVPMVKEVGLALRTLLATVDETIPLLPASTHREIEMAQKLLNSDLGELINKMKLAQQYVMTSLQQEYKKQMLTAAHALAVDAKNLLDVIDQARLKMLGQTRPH
Protein-tyrosine kinase 2-beta (Homo sapiens), sequence (Q14289 whole entry, looked up, the tested form may be a part): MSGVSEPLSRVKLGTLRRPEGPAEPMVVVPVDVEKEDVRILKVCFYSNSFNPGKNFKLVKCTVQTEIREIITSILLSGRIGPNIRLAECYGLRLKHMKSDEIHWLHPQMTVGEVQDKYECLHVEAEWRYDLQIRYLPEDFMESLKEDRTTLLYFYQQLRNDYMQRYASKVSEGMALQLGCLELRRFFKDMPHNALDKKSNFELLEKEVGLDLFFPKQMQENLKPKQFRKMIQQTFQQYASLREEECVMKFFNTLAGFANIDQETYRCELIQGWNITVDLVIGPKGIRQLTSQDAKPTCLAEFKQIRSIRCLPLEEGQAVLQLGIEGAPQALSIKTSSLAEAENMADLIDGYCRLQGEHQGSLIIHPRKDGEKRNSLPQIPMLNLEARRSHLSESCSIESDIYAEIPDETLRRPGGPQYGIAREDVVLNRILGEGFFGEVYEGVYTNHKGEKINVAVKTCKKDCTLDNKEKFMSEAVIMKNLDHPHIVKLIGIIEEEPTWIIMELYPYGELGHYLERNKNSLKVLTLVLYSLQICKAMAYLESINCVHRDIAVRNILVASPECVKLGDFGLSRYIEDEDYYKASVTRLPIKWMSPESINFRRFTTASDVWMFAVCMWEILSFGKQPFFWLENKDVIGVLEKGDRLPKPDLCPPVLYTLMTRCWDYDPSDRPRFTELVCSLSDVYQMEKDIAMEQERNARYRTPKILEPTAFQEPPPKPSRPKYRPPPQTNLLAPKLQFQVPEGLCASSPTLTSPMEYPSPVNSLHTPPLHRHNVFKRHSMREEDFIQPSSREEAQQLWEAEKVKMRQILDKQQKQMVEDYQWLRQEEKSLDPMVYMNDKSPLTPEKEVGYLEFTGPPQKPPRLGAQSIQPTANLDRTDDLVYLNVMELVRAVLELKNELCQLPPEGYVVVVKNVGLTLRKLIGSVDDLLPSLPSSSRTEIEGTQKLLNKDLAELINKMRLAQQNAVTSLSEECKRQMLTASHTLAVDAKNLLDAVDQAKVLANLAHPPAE
Tyrosine-protein kinase BTK (Homo sapiens), sequence (Q06187 whole entry, the tested form may be a part): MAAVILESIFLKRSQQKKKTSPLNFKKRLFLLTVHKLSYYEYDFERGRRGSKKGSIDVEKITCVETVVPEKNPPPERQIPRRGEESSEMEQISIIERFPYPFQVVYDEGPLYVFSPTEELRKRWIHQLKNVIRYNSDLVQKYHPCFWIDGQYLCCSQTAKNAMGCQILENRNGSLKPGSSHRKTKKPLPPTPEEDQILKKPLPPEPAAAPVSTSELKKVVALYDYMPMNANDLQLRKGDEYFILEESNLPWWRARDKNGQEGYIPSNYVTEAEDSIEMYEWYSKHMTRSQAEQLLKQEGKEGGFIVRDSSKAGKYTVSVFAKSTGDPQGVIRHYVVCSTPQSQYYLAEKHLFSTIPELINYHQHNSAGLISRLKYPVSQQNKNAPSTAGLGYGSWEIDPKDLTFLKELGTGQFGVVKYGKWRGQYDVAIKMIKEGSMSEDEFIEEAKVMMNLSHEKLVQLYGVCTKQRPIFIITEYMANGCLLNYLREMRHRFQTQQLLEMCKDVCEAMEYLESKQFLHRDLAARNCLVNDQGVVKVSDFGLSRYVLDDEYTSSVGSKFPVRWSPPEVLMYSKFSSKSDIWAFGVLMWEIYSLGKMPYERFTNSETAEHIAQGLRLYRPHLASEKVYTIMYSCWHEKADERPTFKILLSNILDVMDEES

Compound CCOP(=O)(CCCOc1ccc(Nc2ncc([N+](=O)[O-])c(Nc3ccccc3C(=O)NC)n2)cc1)N1CCOCC1 (stereo not given) has an inhibition [1] of 33%, an inhibition [2] of 71% and a viability at 8 µM (ASPC1 [3]) of 16.8%. It also gave an Activity (ASPC1 [4]) of 20.7%, an Activity (ASPC1 [5]) of 40.06% and an Activity (ASPC1 [6]) of 22.11%. The Activity (ASPC1 [7]) was 38.18%, the viability at 4 µM (PANC-1 (human) [8]) was 61.6% and the viability at 8 µM (PANC-1 (human) [9]) was 29.5%. For the same compound, the inhibition [10] was 26%, the inhibition (Focal adhesion kinase 1) was 92% and the IC50 (ASPC1 [11]) was 1660 nM. The viability at 0.5 µM (BXPC-3 [12]) was 96.7%, the viability at 0.5 µM (ASPC1 [13]) was 94.4% and the viability at 4 µM (BXPC-3 [14]) was 88.5%. The viability at 8 µM (ASPC1 [15]) was 30.2%, the IC50 (BXPC-3 [16]) was 570 nM and the viability at 4 µM (ASPC1 [17]) was 40.8%. It also gave an Activity (ASPC1 [18]) of 16.6% and an IC50 [19] greater than 20000 nM.
